The results in this text go back to ChEMBL document CHEMBL1122228, “1-(Aminomethyl)-6,7-dihydroxytetralin derivatives: synthesis and assessment of dopamine-like effects” (1983).

SMILES strings stand for the structures. Activity calls are given as the source filed them. The calls are words filed in the database; no cut-off is given here.

Broadly, the ED50 is the dose at which the effect has come halfway, by size or by number of responders.

Experiment [1] concerns Felis catus. Briefly: Inhibition of positive chronotropic response induced by stimulation of cardioaccelerator nerve of cat at 1 mg/kg (iv); Inactive. It counts as functional, organism-based. Also on record: dose 1 mg/kg. In a few lines: (§1)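 Cats of either sex, 4–6 kg, were anesthetized with intraperitoneal pentobarbital sodium (30 mg/kg) and pretreated with atropine sulfate (200 μg/kg) and hexamethonium bromide (10 mg/kg). They were intubated and ventilated, with the chest opened. Bipolar platinum electrodes were placed on the right postganglionic cardioaccelerator nerves, stimulated at 2 Hz for 30 s, 2-ms pulses, supramaximal 20–25 V. Heart rate was recorded. Compounds were given iv up to 1 mg/kg.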

Experiment [2] has as its system Felis catus. Briefly: Ability to lower arterial blood pressure in cat at 1.7 umol/kg. It counts as functional, Artery. The method, boiled down: (§2)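 Cats of either sex, 4–6 kg, anesthetized with intraperitoneal pentobarbital sodium (30 mg/kg), intubated and ventilated by respirator. Arterial blood pressure and heart rate were monitored. Test doses ranged from 0.5 to 1.0 mg/kg.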

Experiment [3] has as its system Felis catus. Nature of the experiment: Ability to lower arterial blood pressure in cat at 3.4 umol/kg. It counts as functional, Artery. The method, boiled down: as §2
Experiment [4] concerns Felis catus. Nature of the experiment: Inhibition of positive chronotropic response induced by stimulation of cardioaccelerator nerve of cat at 1 mg/kg (iv). It counts as functional. In a few lines:
as §1

The test system of experiment [5] is Felis catus. Briefly: Active dose range of hypotensive effect in cat; range is 0.008-0.032 uM/kg. It counts as functional.

Turning to `CC(C)N(C)CC1CCCc2cc(O)c(O)cc21` (stereo unspecified), the outcome with Felis catus [1] was inactive. `CCN(CC)CC1CCCc2cc(O)c(O)cc21` (stereo unspecified): in the experiment on Felis catus [1], the outcome was inactive. Consider `CCNCC1CCCc2cc(O)c(O)cc21` (stereo unspecified), for which the outcome in the experiment on Felis catus [1] was inactive.

As for `CC(C)NCC1CCCc2cc(O)c(O)cc21` (stereo unspecified), the outcome in the experiment on Felis catus [1] was inactive. With `CNCC1CCCc2cc(O)c(O)cc21` (stereo unspecified), the result with Felis catus [1] was inactive. For the molecule `Br.CN(C)CC1CCCc2cc(O)c(O)cc21` (stereo unspecified), the BP with Felis catus [2] is 31.5 mmHg; in the experiment with Felis catus [3], 34.5 mmHg. For the same molecule, the result in the experiment with Felis catus [1] was inactive. As to `CCCNCC1CCCc2cc(O)c(O)cc21` (stereo unspecified), the result in the experiment with Felis catus [1] was inactive. As to `CN1CCc2cccc3c2[C@H]1Cc1ccc(O)c(O)c1-3` [APOMORPHINE], the ED50 in the experiment with Felis catus [4] is 0.022 µmol/kg. This molecule returned a Dose range in the experiment on Felis catus [5] of 0.032 µM/kg.
